Runt-SMMHC FRET: inhibitors of RUNX1 Runt–CBFb-SMMHC binding, primary screen, biochemical, FRET, Cerulean-Runt, Venus-CBFb-SMMHC, uHTS; inhibition, % at 20 µM; Cerulean-Runt/Venus-CBFb-SMMHC FRET ratio 530/480, 1 h; hit rate 0.74% among 220,000; Runt-related transcription factor 1 (Homo sapiens) + Core-binding factor subunit beta …; AID 1434, 2008;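 active = mean inhibition across duplicate retests at 20 µM reaching about 50%, limit read from the data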;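 also: 0% = DMSO wells and 100% = wells with excess untagged CBFb-SMMHC; inhibitors lower the FRET ratio by blocking Runt binding to CBFb-SMMHC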
Target sequence (Q01196 whole entry, looked up): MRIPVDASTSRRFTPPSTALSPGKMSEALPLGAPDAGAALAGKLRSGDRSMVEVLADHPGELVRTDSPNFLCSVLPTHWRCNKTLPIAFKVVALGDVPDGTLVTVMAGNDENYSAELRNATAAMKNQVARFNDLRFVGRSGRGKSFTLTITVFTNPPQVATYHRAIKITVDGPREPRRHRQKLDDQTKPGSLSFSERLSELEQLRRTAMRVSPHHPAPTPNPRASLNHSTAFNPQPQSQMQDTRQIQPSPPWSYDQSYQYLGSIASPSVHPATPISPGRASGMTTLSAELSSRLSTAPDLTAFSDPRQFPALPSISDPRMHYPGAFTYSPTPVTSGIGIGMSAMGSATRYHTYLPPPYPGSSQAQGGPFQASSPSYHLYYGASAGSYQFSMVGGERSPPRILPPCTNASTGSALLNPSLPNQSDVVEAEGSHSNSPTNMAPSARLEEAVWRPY
Target sequence (Q13951 whole entry, looked up): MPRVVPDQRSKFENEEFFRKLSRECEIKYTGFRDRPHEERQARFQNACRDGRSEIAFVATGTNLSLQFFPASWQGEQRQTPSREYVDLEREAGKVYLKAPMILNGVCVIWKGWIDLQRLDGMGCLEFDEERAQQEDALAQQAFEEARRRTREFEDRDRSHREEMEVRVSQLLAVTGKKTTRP
RanGTP-Impb inh: inhibitors of RanGTP-importin-beta interaction, primary screen, biochemical, FRET, CFP-Ran, YFP-importin-beta, homogeneous. Ran GTPase (GTP-bound) - importin-beta complex. cell-free CFP-Ran/YFP-importin-beta FRET ratio. inhibition, % (no concentration beside the values). hit rate 1.1% among 300,000;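 active = more than half of the replicate wells show a fall in the fluorescence ratio signal beyond about 16%, limit read from the data, passing the limit was not always enough; inconclusive = exactly half of the replicate wells pass the set limit; inactive = fewer than half of replicates pass the limit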;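 also: 0% = DMSO wells and 100% = Ran loaded with GDP instead of GTP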
Runt-CBFb FRET: inhibitors of RUNX1 Runt–CBFb binding, primary screen, biochemical, FRET, Cerulean-Runt, Venus-CBFb, uHTS | hit rate 0.46% among 220,000 | Runt-related transcription factor 1 (Homo sapiens) + Core-binding factor subunit beta … | Cerulean-Runt/Venus-CBFb FRET ratio 530/480, 1 h | inhibition, % at 20 µM;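 active = inhibition over about 50% at 20 µM in the single-dose screen, limit read from the data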;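 also: 0% = DMSO wells and 100% = excess unlabeled CBFb competitor control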
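Assay system: Cerulean-Runt domain fusion protein, energy donor; Signal: fluorescence energy transfer, 422 nm excitation, 530/480 nm emission; Timing: 1 h compound exposure, room temperature; Control set: unlabeled CBFb; Medium: Tris buffer pH 7.5 with salts and BSA; Compound: single test concentration of 20 µM, 1% DMSO final; Probe or stimulus: Venus-CBFb 100 nM.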
Hck Nef HTS: inhibitors of Nef-activated human Hck kinase, primary screen, biochemical, Z-Lyte FRET, 384-well, Hck-YEEI; Tyrosine-protein kinase HCK (Homo sapiens), P08631; Recombinant Hck-YEEI plus Nef, Z-Lyte FRET kinase assay; inhibition, % at 20 µM; hit rate 0.68% among 220,000;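 active = Hck-Nef kinase inhibition above about 50%, limit read from the data; inactive = inhibition below that limit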;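 also: 0% = DMSO with Hck plus Nef and 100% = Hck alone without Nef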
RUNX1 CBFb TR: inhibitors of RUNX1 Runt–CBFb binding, biochemical, TR-FRET; shares compounds with Runt-CBFb FRET; TR-FRET RUNX1 Runt domain-CBFb binding; inhibition, % at 20 µM; hit rate 20% among 480; AID 1502, 2009; in the data active = inhibition above about 40%
YIC counter: YIC intramolecular FRET probe signal interference, dose response, counter-screen for RanGTP-importin-beta inhibitor project, biochemical, fluorescence FRET; hit rate 40% among 1,000; Purified YIC probe, intramolecular FRET ratio YFP/CFP; AID 435026, 2010; shares compounds with RanGTP-Impb inh; IC50, µM;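 active = fitted half-maximal inhibitory concentration no more than tenfold above the top dose tested; inconclusive = flat fit with 30 to 70% activity, or poor fit; inactive = half-maximal concentration beyond tenfold above the top dose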
Hck-Nef confirm: retest of Hck:Nef kinase inhibitor hits, confirmation, biochemical, Z-Lyte FRET, 384-well, p-Tyr peptide counterscreen. shares compounds with Hck Nef HTS. Recombinant Hck-YEEI:Nef, Z-Lyte FRET kinase assay. calls only at 10 µM. hit rate 28% among 1,300. AID 463188, 2010;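 active = average inhibition of at least 50%, with Z-scores no higher than 3 in both the phospho-tyrosine peptide and fluorescence counterscreens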
* hit, by the source's call; i = inactive; ? = inconclusive; / = not tested or not shown; + = active, no number. Most compounds without a hit are left out; they make up all but 1.9% or so of the library.

SMILES	Runt-SMMHC FRET	RanGTP-Impb inh	Runt-CBFb FRET	Hck Nef HTS	others
CCCNC(=O)c1c(N)n(Cc2ccco2)c2nc3ccccc3nc12	59*	93*	52*	29	RUNX1 CBFb TR=23
O=C1NC(=O)N(CCc2ccc(F)cc2)C(=O)/C1=C\C=C\c1ccccc1	4	/	5	27
Cc1sc2nc(COC(=O)Cc3ccccc3)[nH]c(=O)c2c1C	-2	20*	-3	1	YIC counter=>50
Cc1ccc(-n2c(O)c(/C=N/N3CCCCCC3)c(=O)[nH]c2=O)cc1C	2	22*	2	-7	YIC counter=>50
O=C(Nc1ccc(F)c([N+](=O)[O-])c1)N1C[C@H]2C[C@@H](C1)c1cccc(=O)n1C2	/	-2	/	/
Cc1c(OC(=O)N(C)C)ccc2c1O/C(=C\c1ccco1)C2=O	/	30*	/	/	YIC counter=12*
CCc1ccc(N2C(=O)NC(=O)/C(=C\c3cc(C)n(-c4cc(C(=O)O)cc(C(=O)O)c4)c3C)C2=O)cc1	/	19*	/	/	YIC counter=>50
COc1ccc(CCNCc2ccccc2)cc1	/	3	/	/
CN1C(=O)C(=Cc2ccc(Sc3ccccc3)o2)C(=O)N(C)C1=O	7	/	7	70*	Hck-Nef confirm=i
CC1CCN(S(=O)(=O)c2ccc(NN=C(C#N)C#N)cc2)CC1	-5	/	-2	0
Cc1ccccc1-[n+]1c(-c2ccccc2)cc(-c2ccccc2)cc1-c1ccccc1	/	0	/	/
COc1ccc(C2SCC(=O)Nc3c2c(C)nn3C2CCOC(C)(C)C2)cc1OC (stereo not given)	3	-3	5	0
Cc1cccc(NP(C)(=O)c2nc3c(s2)CCCC3)c1 (stereo not given)	2	6	-3	5
COc1ccc(C(=O)NC(=S)N2C[C@H]3C[C@H](C2)c2cccc(=O)n2C3)cc1	/	2	/	/
CCN1C(=O)/C(=C/c2ccc3c(c2)CCN3CCCCl)C(=O)NC1=S	5	25	8	55*	Hck-Nef confirm=+
O=C1NC(=O)N(c2ccccc2)C(=O)/C1=C/C=C/c1ccco1	-30	0	3	29
NC(N)=N/N=C/c1ccc(N(c2ccccc2)c2ccccc2)cc1	/	23*	/	/	YIC counter=>50
Oc1ccccc1-[n+]1c(-c2ccccc2)cc(-c2ccccc2)cc1-c1ccccc1	/	8	/	/
O=c1c2ccccc2[se]n1-c1ccccc1	39	-3	-3	102*	Hck-Nef confirm=+
CN(C)C1C(=O)C(C(N)=O)=C(O)C2(O)C(=O)C3=C(O)c4c(O)cccc4C(C)(O)C3C(O)C12 (stereo not given)	/	-5	/	/
Cc1cc(/C=C2\C(=O)NC(=O)N(c3ccc(F)cc3)C2=O)c(C)n1-c1ccc(C(=O)O)cc1	-9	18*	9	19	YIC counter=>50
CN1C(=O)C(=Cc2ccc(Sc3ccccc3)o2)C(=O)N(C)C1=S	/	-3	/	/
CCOP(=O)(/C=C(\Cl)c1ccccc1)C(O)c1ccc(F)cc1 (stereo not given)	/	-3	/	/
Cn1c(O)c(/C=N/N2CCCCC2)c(=O)[nH]c1=O	4	5	-1	0
O=c1[nH]c(=O)n(-c2cccc3ccccc23)c(O)c1/C=N/N1CCCCCC1	0	22*	0	14	YIC counter=>50
SMILES	Runt-SMMHC FRET	RanGTP-Impb inh	Runt-CBFb FRET	Hck Nef HTS	others
CCOC(=O)c1c(N)n(CCCOC(=O)c2ccco2)c2nc3ccccc3nc12	116*	23*	72*	30	RUNX1 CBFb TR=23;YIC counter=24*
COCCOC(=O)c1c(N)n(Cc2ccc(OC)cc2)c2nc3ccccc3nc12	105*	9	52*	22	RUNX1 CBFb TR=31
CN1C(=O)C2C[C@@]3(Br)c4ccccc4N(OOSc4ccccc4)[C@H]3N2C(=O)[C@@H]1Cc1ccccc1 (stereo not given in full)	/	-2	/	/
Cc1cc(OCC(=O)Nc2c(C)n(C)n(-c3ccccc3)c2=O)c2c3c(c(=O)oc2c1)CCC3	4	/	1	/
C[C@]12CC[C@@H]3c4ccc(O)c(O)c4CC[C@H]3[C@@H]1CC[C@@H]2O	66*	?	54*	/	RUNX1 CBFb TR=52*
Nc1ccccc1-[n+]1c(-c2ccccc2)cc(-c2ccccc2)cc1-c1ccccc1	-4	41*	1	-12
COc1cc(/C=C2\C(=O)NC(=O)N(c3ccccc3)C2=O)c([N+](=O)[O-])cc1OC	-10	/	16	33
COc1ccccc1-n1c(-c2ccccc2)nc2ccccc2c1=O	/	6	/	/
O=C1NC(=O)C(=Cc2ccc(-c3ccc(F)cc3O)o2)C(=O)N1	/	4	/	/
O=c1c2ccccc2nc(CNc2ccccc2)n1-c1ccccc1	0	-1	1	24
Cc1cc(/C=C2\C(=O)NC(=O)N(Cc3ccco3)C2=O)c(C)n1-c1ccc(O)cc1	3	-2	33	24
Nc1ccc(C2(c3ccc(N)cc3)CN3CCC2CC3)cc1	-2	49*	0	1	YIC counter=>50
O=c1[nH]c(O)c(/C=C2/C=CC(c3cc(Cl)ccc3Cl)=N2)c(=O)[nH]1	80*	38*	115*	29	YIC counter=4*
CN1CCC(C)(O)C2CCCCC21 (stereo not given)	0	-1	1	23
Nc1c(C(=O)NCC2CCCO2)c2nc3ccccc3nc2n1Cc1ccco1 (stereo not given)	81*	64*	36	60*
COc1ccc(OC)c(N2C(=O)/C(=C/c3ccco3)C(=O)NC2=S)c1	/	3	/	/
COc1ccc(CCn2c(O)c(/C=N/NC(=O)c3ccncc3)c(=O)[nH]c2=O)cc1OC	20	1	8	17
CCOc1cc2c(cc1OCC)-n1cccc1C(c1ccc(C(C)C)cc1)NC2 (stereo not given)	/	-1	/	/
Cc1ccc2c(c1)=NC(=O)/C(=C/c1c(O)[nH]c(=O)[nH]c1=O)C=2	-2	-3	26	65*	Hck-Nef confirm=+
Cc1cc(NC(=O)CCl)no1	2	2	-2	18
O=S1(=O)CC2(N3CCOCC3)CCCCCCC21 (stereo not given)	1	?	80*	0	RUNX1 CBFb TR=-10
O=C(NCCO)c1nsnc1NCCCl	-7	-1	56*	10	RUNX1 CBFb TR=25
COCCCn1c(N)c(C(=O)OCCOC)c2nc3ccccc3nc21	116*	?	81*	38	RUNX1 CBFb TR=25

Compound activity as filed in PubChem BioAssay.
